Assay outcomes deposited in PubChem by several laboratories.
An excerpt weighted towards active compounds, which were near 4.6% of everything screened.
APP 5'UTR act = activates APP 5'UTR luciferase reporter | SH-SY5Y APP 5'UTR luciferase reporter, luminescence; zero percent = DMSO vehicle wells | activation, % at 2 µM | 190,000 tested, 1% active;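 active = activation above a set limit, based on mean plus 3 SD of controls, cut at about 140% in these data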
Mdm2 ligase inh = blocks human Mdm2 ubiquitin ligase activity | cell-based MDM2 ubiquitination luciferase reporter, 2 h; 0 = plate control, 100 = twice control, blank-subtracted | AID 1230 | signal enhancement, % at 5 µM | 210,000 tested, 0.11% active | Q00987;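 active = signal enhancement of 30% or more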;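 also: luminescence tracks abundance of the self-degrading MDM2-luciferase fusion protein; higher signal means inhibition of MDM2 E3 ligase activity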
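Buffer or medium: Cells held in DMEM | Assay system: Stable mammalian line carrying autodegrading MDM2–luciferase fusion reporter | Quantity: 2000 cells/well | Times: 4 h settle plus 2 h compound, 37 °C | Doses: One concentration, 5 µM, with 0.2% DMSO | Technique: Luminescence with SteadyLite reagent, 15 min at room temperature | Benchmarks: Plate controls and plate blanks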
Wee1 stabilizer = inhibitors of human Wee1 degradation | P30291 | HeLa Luc-Wee1K328M stability, luciferase luminescence; 100% = proteasome inhibitor MG132 effect | reporter increase, % at 5 µM | 220,000 tested, 1.2% active | AID 1321;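 active = activation above the mean of all tested compounds plus 3 SD, set per screening run, cut at about 8.8% in these data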;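 also: cells exposed to compound for 20 h before luminescence read; 0% = DMSO alone and 100% = MG132 at 30 µM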
Target sequence (P30291 whole entry K328M): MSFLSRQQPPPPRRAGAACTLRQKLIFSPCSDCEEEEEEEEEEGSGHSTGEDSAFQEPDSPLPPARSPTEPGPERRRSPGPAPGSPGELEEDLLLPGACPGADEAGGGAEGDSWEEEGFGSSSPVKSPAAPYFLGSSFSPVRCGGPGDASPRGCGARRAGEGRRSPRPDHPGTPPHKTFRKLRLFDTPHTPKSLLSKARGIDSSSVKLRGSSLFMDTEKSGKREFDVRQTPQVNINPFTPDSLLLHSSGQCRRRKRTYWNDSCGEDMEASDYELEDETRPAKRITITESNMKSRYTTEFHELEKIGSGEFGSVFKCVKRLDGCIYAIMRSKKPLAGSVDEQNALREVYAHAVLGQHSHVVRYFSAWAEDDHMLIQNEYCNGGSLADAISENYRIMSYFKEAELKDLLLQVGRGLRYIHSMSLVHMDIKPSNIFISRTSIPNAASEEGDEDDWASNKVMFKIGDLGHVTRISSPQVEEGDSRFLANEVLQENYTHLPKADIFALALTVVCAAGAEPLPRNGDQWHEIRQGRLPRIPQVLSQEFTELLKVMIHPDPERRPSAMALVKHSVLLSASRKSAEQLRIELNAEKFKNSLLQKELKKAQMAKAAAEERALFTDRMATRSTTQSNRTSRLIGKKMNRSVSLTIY
STAT1 activator = increases IFN-gamma driven STAT1 reporter signal; activation (% of control), % at 5.5 µM; AID 932; 200,000 tested, 2.6% active; NIH 3T3 STAT1-luciferase reporter, luminescence; 100% = IFN-gamma alone, no compound;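 active = activation above the screen-wide mean activation plus 3 SD, cut at about 130% in these data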;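 also: raw ratio to IFN-gamma control signal so 100% means no change and 0% no light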
p97 inhibitor = human p97 ATPase inhibition; P55072; recombinant p97 ATPase, Kinase-Glo ATP luminescence, 3 h; inhibition, % at 8 µM; 220,000 tested, 0.42% active; in the data active = inhibition above about 15%;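 also: 0% = DMSO vehicle and 100% = wells lacking enzyme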
NF-kB neuron act = NF-kB expression increase, human neuronal cells; 190,000 tested, 1.6% active; NF-kB reporter expression; hits give high values; AID 1239; fold change at 12.5 µM; in the data active = fold change above about 3.3
Numbers without * were called inactive; / = not tested or not shown.

SMILES | APP 5'UTR act | Mdm2 ligase inh | Wee1 stabilizer | STAT1 activator | p97 inhibitor | NF-kB neuron act
C/C=C/c1ccc(OCCOc2cc(C=O)ccc2OC)c(OC)c1 | 28 | -13 | -2 | 131* | 0 | 1.8
COc1cccc(C(=O)Nc2ccc(N(C)C)cc2)c1OC | 53 | -54 | 1 | 142* | -3 | 2.1
COC(=O)c1[nH]c2ccc(C)cc2c1NC(=O)CCN1CCN(C2CCCCC2)CC1 | -5 | -4 | -1 | 97 | -1 | 0.91
O=C(OCc1nnc(-c2ccccc2)o1)c1ccccc1 | -7 | -8 | -3 | 98 | 4 | 1
CC(C)(C)C(=O)Nc1ccccc1C(=O)OCC(=O)c1ccc2c(c1)OCCO2 | 24 | -10 | -1 | 97 | 5 | 0.67
Brc1ccccc1-n1nnc(-c2ccnc3ccccc23)n1 | 22 | / | 0 | 99 | 4 | 1.4
Cc1nc2ccccn2c1C(=O)NC1CCCc2ccccc21 (centres undefined) | 0 | -11 | 0 | 79 | 2 | 0.7
CCOC(=O)C1(C)NC(c2cccs2)C2C(=O)N(c3ccc(OC)cc3)C(=O)C21 (centres undefined) | 1 | -11 | -4 | 92 | 3 | 1.4
CC1CCCCC12NC(=O)N(CC(=O)NC(=O)Nc1ccc3c(c1)OCCO3)C2=O (centres undefined) | 78 | 5 | 0 | 132* | 1 | 1.1
Cc1cc(NC(=O)CSc2nncc(=O)n2N)no1 | -6 | -24 | 2 | 90 | -2 | 1.3
Cc1ccc(C2=NN(C(=O)CCC(=O)O)C(c3cn(-c4ccccc4)nc3-c3ccc(C)cc3)C2)cc1 (centres undefined) | -6 | -6 | 0 | 99 | 0 | 1.3
Cc1cc2nc(CS(=O)(=O)c3ccccc3)cc(=O)n2[nH]1 | 18 | 4 | -2 | 104 | 2 | 1.1
O=C1CC(/C=C/c2cccnc2)=Nc2ccccc2N1 | 24 | 5 | 4 | 94 | 4 | 1.8
Cc1cc(C)cc(C(=O)Nc2ccc(NC(=O)Cc3ccccc3)cc2)c1 | -17 | -23 | 4 | 98 | -2 | 0.99
Nc1c(C(=O)N/N=C/c2cccnc2)oc2nc(-c3ccccc3)cc(-c3ccco3)c12 | / | -8 | -1 | / | 15* | /
COCCNC(=O)/C(C#N)=C/c1cc(C)n(C2CCCCC2)c1C | 144* | 6 | 7 | 134* | -2 | 3
O=C(NNC(=O)C1CC1c1ccccc1)Nc1ccccc1 (centres undefined) | -10 | -9 | -3 | 102 | 1 | 1.2
c1ccc(-c2noc(C3CCCCC3)n2)nc1 | 101 | 2 | 6 | 131* | 4 | 2.7
CC(=O)c1sc(NC(=O)c2ccc(C(C)(C)C)cc2)nc1C | 73 | -27 | -1 | 130* | 3 | 2.8
N#Cc1cccnc1Nc1ccc(Cl)cc1 | 1 | -4 | -4 | 101 | -3 | 1.1
CCCC(=O)NC(c1ccco1)c1c(O)ccc2ccccc12 (centres undefined) | -2 | 5 | -2 | 122 | 1 | 0.95
O=C(Nc1nc2cc3c(cc2s1)OCCO3)c1cccc(N2C(=O)CCC2=O)c1 | 6 | -20 | -1 | 110 | 7 | 1.3
N#C/C(=C\c1ccc(OCc2ccccc2)cc1)C(N)=O | 58 | -10 | 3 | 130* | 1 | 1.9
COc1ccc2nc(NC(=O)C3CCCO3)sc2c1 (centres undefined) | 138* | -23 | 8 | 150* | 7 | 3.5*
O=C(CC(Nc1ccccc1)C(=O)O)c1ccccc1 (centres undefined) | / | 3 | / | / | / | 3.3*
SMILES | APP 5'UTR act | Mdm2 ligase inh | Wee1 stabilizer | STAT1 activator | p97 inhibitor | NF-kB neuron act
Fc1ccc(Nc2nc3ccccc3s2)cc1 | 107 | -8 | 1 | 146* | 1 | 3.3*
Cc1cccc(NC(=O)COc2ccc(/C=C\c3[nH]c(=O)[nH]c(=O)c3[N+](=O)[O-])cc2)c1 | 18 | -7 | -3 | 109 | 8 | 1
CCC(=O)NC(=S)NNC(=O)COc1ccc(Br)cc1 | -9 | 12 | 0 | 106 | 4 | 0.8
CC(C)Cn1c(-c2csc(C(C)C)c2)n[nH]c1=S | 5 | 1 | -1 | 101 | -1 | 1.4
COc1ccc([N+](=O)[O-])cc1N(CC(=O)NC(C(C)C)C(C)C)S(C)(=O)=O | -4 | 0 | 1 | 100 | 3 | 1.1
CCOC(=O)/C(=C\c1cccnc1)C(=O)c1cc(C(C)=O)c(Nc2ccccc2)s1 | -45 | -18 | 2 | 104 | 4 | 0.16
C/C(Cl)=C/CSc1nn2c(=O)c3ccccc3nc2s1 | / | -25 | 1 | 109 | -1 | 1.7
CNc1nnc(-c2ccc(N(C)C)cc2)s1 | 115 | -49 | 3 | 87 | -2 | 4.7*
O=C(CSc1n[nH]c(=O)[nH]c1=O)c1ccc([N+](=O)[O-])cc1 | / | -11 | 12* | / | 4 | /
CC(C)n1c(=S)[nH]c2cc(Cl)ccc21 | / | -6 | 11* | / | 3 | /
Cc1nn(CCCC(=O)NCc2ccccc2)c(C)c1[N+](=O)[O-] | -6 | 40* | 1 | 103 | 2 | 0.93
N#CC1=C2SCN(c3ccccc3)CN2C(=O)CC1c1ccccc1Cl (centres undefined) | 0 | -12 | -3 | 96 | -9 | 1.1
O=c1[nH][nH]cc1C=Nc1cc(Cl)ccc1O | -21 | -7 | 0 | 83 | -1 | 4.2*
c1ccc2nc(-c3nc4ccccc4[nH]3)ccc2c1 | 192* | -87 | -1 | 65 | -24 | 4.2*
CNC(=S)N1CCN(C(=O)C2CCCO2)CC1 (centres undefined) | -19 | -1 | 2 | 98 | 1 | 1.1
c1ccc(Nc2nc3ccccc3o2)cc1 | 133 | -27 | 3 | 137* | -4 | 5.3*
CNC(=O)c1ccc(CNC(=O)OCc2ccccc2)cc1 | 17 | -5 | 7 | 103 | 1 | 1.4
O=C(CSc1cccc[n+]1[O-])Nc1ccc(C(F)(F)F)cc1[N+](=O)[O-] | 7 | -20 | 1 | 98 | 4 | 1.3
CC(=O)c1cccc(NC(=S)NCCC2=CCCCC2)c1 | / | -6 | 5 | 91 | -6 | 1.1
O=C(NCc1ccccn1)C1CCN(Cc2cnn(-c3ccccc3)c2-n2cccc2)CC1 | 8 | 1 | -2 | 96 | -10 | 0.96
O=C(CCCn1c(=O)c2ccccc2n(Cc2cccc(F)c2)c1=O)NC1CCN(Cc2ccccc2)CC1 | -2 | 0 | 0 | 101 | 1 | 1.1
COc1cccc(NC(=O)c2cccc(OC)c2OC)c1 | 57 | 0 | 5 | 136* | 0 | 2.7
Cc1ccc(Nc2nc(=O)c3cccnc3s2)c(Br)c1 | / | -4 | -1 | / | -3 | /
Cc1cccc(NC(=O)COc2ccc(Br)cc2/C=N/O)c1 | 85 | -8 | 9.4* | 117 | 0 | 2.6
CCOC(=O)N1CCN(c2ccc(O)cc2)CC1 | 24 | -1 | 0 | 95 | 5 | 3.5*
c1ccc(OCc2nc(-c3ccccc3)no2)cc1 | 34 | -2 | 1 | 142* | -2 | 2.8
O=[N+]([O-])c1ccc2[nH]nc(-c3ccccc3)c2c1 | 21 | 0 | 8.9* | 101 | -2 | 1.7
CC(CCc1ccccc1)N(C)CC(O)c1cccc([N+](=O)[O-])c1 (centres undefined) | / | -13 | -3 | / | 3 | /
CCOC(=O)COc1cc(-n2c(=S)[nH]c3ccccc3c2=O)c(Cl)cc1Cl | 10 | 7 | 0 | 91 | -5 | 1
